In the library only some 5.9% were active in any assay of this set; here they are far more common.
T cruzi growth: T. cruzi intracellular proliferation inhibitors, primary screen, cell-based, beta-gal Tulahuen parasites, NIH3T3 host, luminescence; T. cruzi beta-gal in NIH3T3, GalScreen luminescence, 90 h; inhibition, % at 8.34 µM; 77,000 compounds, 5.9% hits;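 active means mean inhibition above about 93%, with at least 55% of replicates each passing it, limit read from the data, passing the limit was not always enough; inconclusive means only one of those two conditions holds; inactive means neither condition holds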
KDM4C inh: inhibitors of GASC-1 (KDM4C) histone demethylase, primary screen, biochemical, single concentration HTS | Lysine-specific demethylase 4C (Homo sapiens), Q9H3R0 | inhibition, % at 12.5 µM | 96,000 compounds, 0.15% hits | GST-KDM4C 2-372, H3K9me3 peptide, LANCE TR-FRET;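 active means mean replicate inhibition above about 25%, with at least 55% of replicates also reaching it, limit read from the data, passing the limit was not always enough; inconclusive means only one of those two conditions met; inactive means neither condition met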
Target sequence (Q9H3R0 2-372 limits assumed): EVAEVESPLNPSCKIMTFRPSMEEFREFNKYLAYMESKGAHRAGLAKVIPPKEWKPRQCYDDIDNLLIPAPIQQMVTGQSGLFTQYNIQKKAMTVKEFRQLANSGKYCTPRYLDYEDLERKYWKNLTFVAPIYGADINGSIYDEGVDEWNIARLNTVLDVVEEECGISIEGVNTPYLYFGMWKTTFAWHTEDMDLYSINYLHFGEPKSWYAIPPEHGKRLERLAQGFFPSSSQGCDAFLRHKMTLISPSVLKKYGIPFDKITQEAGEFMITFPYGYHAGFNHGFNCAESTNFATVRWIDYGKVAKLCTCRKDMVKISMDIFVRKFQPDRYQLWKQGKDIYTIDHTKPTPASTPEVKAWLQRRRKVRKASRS
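Assay system: GST-GASC-1 enzyme fragment 2-372 | Amount: 10 nM enzyme | Medium: HEPES buffer, pH 7.5, plus ascorbate | Reagent: H3K9me3 peptide substrate, Fe(II), 2-oxoglutarate | Doses: Single-point compound screen | Incubation: 30 min demethylation and 1 h detection at room temperature | Measured by: LANCE TR-FRET, excitation 340 nm, emissions 618 and 671 nm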
IDH1 mut inh: inhibitors of IDH1 R132H reductase, primary screen, biochemical, plate reader, single point; Isocitrate dehydrogenase [NADP] cytoplasmic (Homo sapiens), O75874; 70,000 compounds, 0.18% hits; inhibition, % at 10 µM; AID 624101, 2012; diaphorase/resazurin fluorescence, 60 min; in the data active means inhibition above about 34%; inconclusive means no clear call, values can overlap the other calls; inactive means below about 11%;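 further: 0% = DMSO and 100% = no enzyme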
Pf Dd2 inh: P. falciparum Dd2 growth inhibitors, primary screen, SYBR Green fluorescence, single dose replicates; 72 h; stronger effect = lower value; activity change, % at 10 µM; 94,000 compounds, 2.3% hits; in the data active means activity change below about -80%; inconclusive means no clear call, values can overlap the other calls
* hit, by the source's call; ? = inconclusive; . = no result shown; ! = repeats disagree.

SMILES	T cruzi growth	KDM4C inh	IDH1 mut inh	Pf Dd2 inh
OC[C@@H]1[C@H](c2ccc(-c3ccc(F)cc3)cc2)[C@H](CNC2CCCC2)N1CCC(F)(F)F	.	-2.0	.	-89.0*
C[C@H]1CN([C@@H](C)CO)C(=O)c2cc(/C=C/c3ccccc3)cnc2O[C@H]1CN(C)Cc1ccc2c(c1)OCO2	72.4	-0.6	0.1	-32.6
CC(C)CC#Cc1ccc2c(c1)O[C@H](CN(C)C(=O)C1CC1)[C@H](C)CN([C@@H](C)CO)S2(=O)=O	93.8	-0.9	.	-43.8
CCCNC(=O)N(C)C[C@@H]1Oc2cc(-c3cccnc3)ccc2S(=O)(=O)N([C@@H](C)CO)C[C@@H]1C	-7.6	29.7*	24.2	6.7
COc1cccc(CN2CCC3(CC2)CN(C(=O)C2CC2)[C@H](CO)c2c3c3ccc(OC)cc3n2C)c1	.	-1.1	.	-84.9*
COc1ccc2c3c(n(C)c2c1)[C@H](CO)N(Cc1ccccc1)CC31CCN(C(=O)C2CC2)CC1	.	-2.3	.	-83.1*
COc1ccc(CN(C)C[C@H]2OCCCC[C@H](C)Oc3ccc(NC(=O)Nc4ccc(F)cc4)cc3C(=O)N([C@@H](C)CO)C[C@H]2C)cc1	76.2	9.2	0.8	-82.8*
C[C@H](CO)N1C[C@H](C)[C@H](CN(C)Cc2ccc(C(F)(F)F)cc2)OCCCC[C@H](C)Oc2ccc(NC(=O)Nc3ccc(F)cc3)cc2C1=O	92.5	-1.6	.	-21.3
CCCN(C)C[C@H]1OCCCC[C@H](C)Oc2ccc(NC(=O)Nc3cccc4ccccc34)cc2C(=O)N([C@@H](C)CO)C[C@H]1C	43.2	20.0	.	-91.2*
CC(C)NC(=O)Nc1cccc2c1O[C@@H](CN(C)Cc1ccc(C(=O)Nc3ccccc3N)cc1)[C@@H](C)CN([C@H](C)CO)C2=O	.	-0.9	-0.3	-45.0
COc1ccc(NC(=O)N(C)C[C@H]2Oc3c(NC(=O)Nc4ccccc4)cccc3C(=O)N([C@H](C)CO)C[C@H]2C)cc1	-6.5	2.6	.	-86.0*
C[C@H]1CCCCO[C@H](CN(C)Cc2ccc(C(F)(F)F)cc2)[C@@H](C)CN([C@@H](C)CO)C(=O)c2cc(NC(=O)NC3CCCCC3)ccc2O1	64.1	0.4	1.9	4.9
C[C@H]1CN([C@@H](C)CO)C(=O)c2cccc(NC(=O)CCCCCC(=O)Nc3ccccc3N)c2O[C@@H]1CN(C)S(=O)(=O)c1ccccc1	.	-1.3	.	-35.0
C[C@H](CO)N1C[C@H](C)[C@@H](CN(C)Cc2ccc(F)cc2)Oc2cc(C#CC(C)(C)O)ccc2S1(=O)=O	.	0.2	-1.0	-1.2
CN1c2ccc(-c3cccc(C#N)c3)cc2[C@@H]2[C@@H](CCN2C(=O)CC2CC2)[C@H]1CO	96.1	-0.1	.	8.0
C[C@@H]1CN([C@@H](C)CO)C(=O)c2cc(NC(=O)Nc3ccccc3)ccc2O[C@@H](C)CCCCO[C@H]1CN(C)S(=O)(=O)c1ccc(Cl)cc1	33.9	-0.5	0.3	-82.9*
OC[C@H]1[C@@H](c2ccc(C#Cc3ccccc3F)cc2)[C@@H]2CN(CC3CCOCC3)CCCCN12	85.1	1.3	.	-57.6
O=C(c1ccccn1)N1CC(=O)N2[C@H](C1)[C@@H](c1ccc(C#CCc3ccccc3)cc1)[C@@H]2CO	.	0.0	.	-81.9*
C[C@@H]1CN([C@@H](C)CO)C(=O)c2cccc(NS(=O)(=O)c3ccc(Cl)cc3)c2O[C@@H]1CN(C)S(=O)(=O)c1ccccc1	60.5	0.0	0.8	-39.7
COc1cccc(NC(=O)N[C@H]2CC[C@@H](CC(=O)Nc3ccccc3)O[C@@H]2CO)c1	.	0.0	-0.1	-21.9
CCCNC(=O)Nc1ccc2c(c1)OC[C@@H](C)N(C(=O)C1CCC1)C[C@@H](C)[C@@H](OC)CN(C)C2=O	22.6	61.6*	84.7*	.
C[C@@H]1CN([C@@H](C)CO)C(=O)c2c(c3ccccc3n2C)-c2ccccc2CO[C@@H]1CN(C)Cc1ccc(Cl)c(Cl)c1	.	-2.3	.	-86.8*
C[C@@H]1CN([C@@H](C)CO)C(=O)c2cccc(NC(=O)CCCCCC(=O)Nc3ccccc3N)c2O[C@H]1CN(C)CC1CCCCC1	.	4.8	.	-88.9*
COc1ccc(CN(C)C[C@@H]2OCCCC[C@H](C)Oc3ccc(NC(=O)Nc4cccc5ccccc45)cc3C(=O)N([C@H](C)CO)C[C@H]2C)cc1	105.6	.	.	-90.2*
CCCC(=O)N1CCC2(CC1)CN(Cc1ccccc1F)[C@@H](CO)c1c2c2ccc(OC)cc2n1C	.	-4.3	.	-82.8*
SMILES	T cruzi growth	KDM4C inh	IDH1 mut inh	Pf Dd2 inh
C[C@@H]1CN([C@H](C)CO)C(=O)c2cc(NC(=O)c3ccccc3)ccc2O[C@@H](C)CCCCO[C@@H]1CN(C)S(=O)(=O)c1ccc(Cl)cc1	94.5	0.4	0.6	-82.4*
O=C(O)C[C@@H]1C[C@H]2c3cc(NC(=O)Nc4ccccc4)ccc3O[C@H]2[C@@H](CO)O1	37.1	2.3	0.3	21.3
C[C@@H]1CN([C@H](C)CO)C(=O)c2cc(NC(=O)CCC(F)(F)F)ccc2O[C@@H]1CN(C)Cc1ccc(C(=O)Nc2ccccc2N)cc1	70.2	-0.6	.	-65.4
CC(C)(O)C#Cc1cccc(-c2nc(C(=O)N[C@@H]3CCN(Cc4ccccc4)C3)cc3c2[C@H](CCO)N(S(=O)C(C)(C)C)C3)c1 (some centres not stated)	.	-3.9	.	-82.3*
C[C@H]1CN([C@@H](C)CO)C(=O)Cc2cc(NC(=O)CCCCCC(=O)Nc3ccccc3N)ccc2O[C@H]1CN(C)Cc1ccc(Oc2ccccc2)cc1	10.8	-1.7	.	-84.9*
COc1ccc(C#Cc2ccc3c(c2)O[C@@H](CN(C)S(=O)(=O)c2ccccc2F)[C@H](C)CN([C@@H](C)CO)S3(=O)=O)cc1	.	-6.0	0.4	-82.0*
COc1ccc2c3c(n(C)c2c1)[C@H](CO)N(Cc1ccccc1)CC31CCN(C(=O)Nc2cccc(F)c2)CC1	.	0.7	.	-73.1
C[C@@H]1CN([C@H](C)CO)C(=O)c2cccc(NC(=O)CCCCCC(=O)Nc3ccccc3N)c2O[C@@H]1CN(C)Cc1ccc2c(c1)OCO2	.	11.3	0.1	-85.2*
CCC(=O)N(C)C[C@@H]1Oc2cc(C#CCC(C)C)ccc2S(=O)(=O)N([C@H](C)CO)C[C@H]1C	52.6	-2.5	-0.3	-20.7
